# This is a sample that favours compounds with a hit; in the whole collection about 4.6% have one here.
# Mdm2 ligase inh: MDM2-luciferase reporter signal enhancers, primary screen, MDM2 E3 ligase inhibitor project, cell-based, luminescence, 1536-well | signal enhancement, % at 5 µM | E3 ubiquitin-protein ligase Mdm2 (Homo sapiens), Q00987 | actives 0.11% (n = 210,000) | cell-based MDM2 ubiquitination luciferase reporter, 2 h; 0 = plate control, 100 = twice control, blank-subtracted;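 active means signal enhancement of 30% or more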;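 further: luminescence tracks abundance of the self-degrading MDM2-luciferase fusion protein; higher signal means inhibition of MDM2 E3 ligase activity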
#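 Test system: mammalian cells stably expressing self-ubiquitinating, self-degrading MDM2 E3–luciferase fusion; Amount: 2000 cells in each well; Medium: DMEM; Schedule: 4 h settle plus 2 h compound, 37 °C; Technique: SteadyLite luciferase luminescence after 15 min room-temperature reagent incubation; Benchmarks: plate control and blank wells.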
# APP 5'UTR act: activators of APP 5'UTR luciferase reporter, primary screen, SH-SY5Y cells; SH-SY5Y APP 5'UTR luciferase reporter, luminescence; zero percent = DMSO vehicle wells; activation, % at 2 µM; actives 1% (n = 190,000);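 active means activation above a set limit, based on mean plus 3 SD of controls, cut at about 140% in these data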
# Wee1 degr inh: Wee1 degradation inhibitors, primary screen, cell-based, HeLa, Wee1K328M-luciferase, luminescence. AID 1321, 2008. HeLa Luc-Wee1K328M stability; 100% = proteasome inhibitor MG132 effect. reporter increase, % at 5 µM. actives 1.2% (n = 220,000). Wee1-like protein kinase (Homo sapiens), P30291;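 active means activation above the mean of all tested compounds plus 3 SD, set per screening run, cut at about 8.8% in these data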;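 further: cells exposed to compound for 20 h before luminescence read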
# NF-kB neuron act: activators of NF-kB expression in neurons, primary screen, cell-based, HTS. human neuronal cells, NF-kB reporter expression; active compounds read high. fold change at 12.5 µM. actives 1.6% (n = 190,000); in the data active means fold change above about 3.3
# p97 inhibitor: inhibitors of human p97 ATPase, primary screen, biochemical; Transitional endoplasmic reticulum ATPase (Homo sapiens), P55072; recombinant p97 ATPase, Kinase-Glo ATP luminescence, 3 h; inhibition, % at 8 µM; actives 0.42% (n = 220,000); AID 1481, 2009; in the data active means inhibition above about 15%
# Target sequence (P55072 whole entry, looked up): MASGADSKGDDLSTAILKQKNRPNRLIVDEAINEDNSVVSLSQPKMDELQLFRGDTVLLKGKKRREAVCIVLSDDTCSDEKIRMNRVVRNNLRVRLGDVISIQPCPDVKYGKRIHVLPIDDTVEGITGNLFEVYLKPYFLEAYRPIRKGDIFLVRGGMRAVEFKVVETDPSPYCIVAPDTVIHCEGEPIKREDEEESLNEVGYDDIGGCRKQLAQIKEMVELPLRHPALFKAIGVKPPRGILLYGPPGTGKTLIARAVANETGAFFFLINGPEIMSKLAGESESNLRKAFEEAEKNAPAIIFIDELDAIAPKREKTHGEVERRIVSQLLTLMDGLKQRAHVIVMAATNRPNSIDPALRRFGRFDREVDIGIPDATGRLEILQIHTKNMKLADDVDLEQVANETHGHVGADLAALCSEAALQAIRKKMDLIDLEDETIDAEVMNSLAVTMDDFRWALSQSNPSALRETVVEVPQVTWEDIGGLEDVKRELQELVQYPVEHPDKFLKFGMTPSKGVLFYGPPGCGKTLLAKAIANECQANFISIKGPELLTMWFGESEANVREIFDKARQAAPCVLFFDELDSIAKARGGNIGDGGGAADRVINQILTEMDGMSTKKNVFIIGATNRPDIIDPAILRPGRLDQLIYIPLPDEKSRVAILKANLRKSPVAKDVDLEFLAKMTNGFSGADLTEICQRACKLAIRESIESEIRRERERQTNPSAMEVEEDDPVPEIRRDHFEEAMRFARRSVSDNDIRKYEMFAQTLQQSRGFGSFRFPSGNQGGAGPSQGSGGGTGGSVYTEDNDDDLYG
# STAT1 act: STAT1 signaling activators, primary screen, cell-based, HTS, luciferase reporter. NIH 3T3 STAT1-luciferase reporter, IFN-gamma, luminescence; 100% = IFN-gamma alone, no compound. activation (% of control), % at 5.5 µM. actives 2.6% (n = 200,000). AID 932, 2007;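 active means activation above the screen-wide mean activation plus 3 SD, cut at about 130% in these data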
# Numbers stand for hits; i = inactive; nt = no result shown.
SMILES,Mdm2 ligase inh,APP 5'UTR act,Wee1 degr inh,NF-kB neuron act,p97 inhibitor,STAT1 act
COCCSc1nnc(NC(=O)C(C)(C)C)s1,nt,i,8.8,i,i,i
COC(=O)c1c([N+](=O)[O-])c(OC)c(OC)c(OC)c1[N+](=O)[O-],i,i,i,i,i,i
Cc1nn(-c2cccc(C(F)(F)F)c2)c(=O)c2noc(C)c12,i,nt,i,nt,i,nt
CCOc1ccc(NC(=O)CN2CCN(CC(=O)Nc3cc(OC)cc(OC)c3)CC2)cc1,i,i,13,i,i,i
COc1cc(/C=N/NC(=O)c2cccc([N+](=O)[O-])c2)ccc1OCc1ccccc1,i,i,i,i,i,i
Cc1cc(NC(=O)c2cccc(F)c2)ncc1NC(=O)c1ccco1,i,139.5,i,3.64,i,i
CC(COc1ccccc1)N1CCC(CO)(Cc2ccccc2)CC1 (centres undefined),i,i,i,4.4,i,i
Cc1nc2ccccc2nc1OCc1ccccc1,i,i,i,i,i,i
CN(C)c1ccc(C=Nc2ccccc2)cc1,i,i,i,i,i,i
O=C(COc1ccc2ccccc2c1)Nc1nccs1,i,190.1,i,6.51,i,i
CC(C)c1nnc(NC(=O)C2CCN(S(=O)(=O)c3ccc(-n4cnnn4)cc3)CC2)s1,i,i,i,i,i,i
Cn1c(=O)c(C(=O)Nc2ccccn2)c(O)c2ccccc21,i,i,i,4.5,i,i
Cc1ccc(NC(=O)NC(=O)N(C(C)C)S(=O)(=O)c2ccc(C)cc2)cc1,i,i,i,i,i,i
Cc1ccc(/C(N)=N/OC(=O)Cc2cccs2)cc1,i,i,i,i,i,149.6
CCN(CC)S(=O)(=O)c1cccc(C(=O)N/N=C(\C)c2cccs2)c1,i,i,i,i,i,128.7
CNc1nc2cccnc2s1,i,nt,i,nt,i,nt
Cc1ccc(C(=O)/C=C\C(=O)c2ccc(C)cc2)cc1,i,i,i,i,i,i
O=C(O)c1cc(N/N=C/c2ccc(OCc3ccccc3)cc2)ccc1Cl,i,i,i,i,i,134
CC(C)OC(=O)c1cc2ccccc2[nH]1,nt,i,i,i,i,i
CC(=O)Nc1ccc(/C=N/N2C(C)CCCC2C)cc1 (centres undefined),i,i,i,i,i,i
Cc1ccc(C2=Nc3ccccc3N=C(c3ccc([N+](=O)[O-])cc3)C2)c(O)c1,i,i,i,i,i,i
O=C(OCC(F)(F)F)c1cccc(COc2ccc3ccccc3c2)c1,i,i,i,8.14,i,i
CC(C)CNC(=S)N(Cc1ccco1)Cc1cc2cc3c(cc2[nH]c1=O)OCCO3,i,i,i,i,i,i
O=C1OCc2cc(NC(=O)C3CCCO3)ccc21 (centres undefined),i,i,i,i,i,i
CCN(CC)S(=O)(=O)c1cc(NC(=O)CCCOc2ccc(C(C)=O)cc2)ccc1C,i,i,i,i,i,i
SMILES,Mdm2 ligase inh,APP 5'UTR act,Wee1 degr inh,NF-kB neuron act,p97 inhibitor,STAT1 act
O/N=C/c1ccccc1OCc1ccccc1Cl,i,i,i,i,i,i
CN1/C(=C/C2CC(=O)N(c3cccc4ccccc34)C2=O)C(C)(C)c2ccccc21 (centres undefined),i,i,i,i,i,i
CCOc1c(CNc2nnnn2C)cccc1OC,i,i,i,i,i,i
O=S1(=O)NC(=NCCc2ccccn2)c2ccccc21,i,i,i,i,i,i
CCC(=O)OCn1nnc2ccccc2c1=O,i,i,i,i,i,i
N/C(=N\O)c1ccc(NC(=O)c2cccs2)cc1,i,i,i,i,i,130.2
Cc1ccccc1C(=O)Nc1cccc(NC(=O)Cn2cnc3c(=O)n(C)c(=O)n(C)c32)c1,i,i,i,5.42,i,i
O=C(CNC(=O)c1ccco1)OCC(=O)c1ccc(Cl)cc1Cl,i,i,i,i,i,i
CN(Cc1cccs1)C(=O)CCCc1c[nH]c2ccccc12,i,i,i,i,i,130
CC(C)(C)NC(=O)NC(=O)COc1ccccc1C#N,i,186.6,i,i,i,140.3
